Experimental findings from ChEMBL document CHEMBL1151742, “Design, synthesis, and characterization of high-affinity, systemically-active galanin analogues with potent anticonvulsant activities” (J Med Chem, 2008) are described below.

Data set [1] has as its target T1, Galanin receptor type 2 (Homo sapiens, UniProt O43603).
T1 sequence (O43603 whole entry): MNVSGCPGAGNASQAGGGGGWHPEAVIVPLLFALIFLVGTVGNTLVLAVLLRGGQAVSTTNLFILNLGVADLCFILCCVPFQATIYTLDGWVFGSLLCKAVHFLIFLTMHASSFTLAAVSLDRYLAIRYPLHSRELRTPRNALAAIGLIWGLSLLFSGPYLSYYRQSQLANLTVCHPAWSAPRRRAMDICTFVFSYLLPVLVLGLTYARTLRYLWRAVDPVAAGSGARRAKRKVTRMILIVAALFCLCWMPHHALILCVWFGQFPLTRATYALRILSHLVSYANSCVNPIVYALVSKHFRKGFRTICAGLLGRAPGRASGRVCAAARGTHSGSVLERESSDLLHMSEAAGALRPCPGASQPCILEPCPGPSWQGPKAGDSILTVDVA
Put plainly: Binding affinity to human GalR2.

Data set [2] deals with Mus musculus. Kind of data set: Anticonvulsant activity in CF1 mouse assessed as inhibition of 6 Hz corneal stimulation-induced limbic seizures at 4 mg/kg, ip administered 60 mins before 6 Hz corneal stimulation. Conditions: Limbic system. On the set-up: dose 4 mg/kg. The class given is functional, organism-based. In short, it runs like this: (§1)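 Each analogue given ip at 4 mg/kg to five groups of CF-1 mice (n = 4 per group), one group per time point. Seizure challenge was 6 Hz corneal stimulation (32 mA for 3 s, corneal electrodes) at 15, 30, 60, 120 or 240 min after dosing. A mouse without a limbic seizure (jaw chomping, vibrissae twitching, forelimb clonus, Straub tail) was counted as protected.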

The test system of data set [3] is Mus musculus. Kind of data set: Anticonvulsant activity in CF1 mouse assessed as inhibition of 6 Hz corneal stimulation-induced limbic seizures at 4 mg/kg, ip administered 240 mins before 6 Hz corneal stimulation. The class given is functional, organism-based. Particulars: Limbic system. On the set-up: dose 4 mg/kg. In short, it runs like this:
as §1

The target of data set [4] is T2, Galanin receptor type 1 (Homo sapiens, UniProt P47211).
T2 sequence (P47211 whole entry): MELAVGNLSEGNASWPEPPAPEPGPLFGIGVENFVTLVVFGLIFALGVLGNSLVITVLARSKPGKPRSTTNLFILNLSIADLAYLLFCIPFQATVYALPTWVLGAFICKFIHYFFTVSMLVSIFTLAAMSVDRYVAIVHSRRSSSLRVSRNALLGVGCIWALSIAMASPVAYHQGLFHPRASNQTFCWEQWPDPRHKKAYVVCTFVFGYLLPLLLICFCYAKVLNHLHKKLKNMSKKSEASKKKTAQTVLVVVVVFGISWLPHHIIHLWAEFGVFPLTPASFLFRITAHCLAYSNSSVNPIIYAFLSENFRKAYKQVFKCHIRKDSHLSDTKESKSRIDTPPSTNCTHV
Kind of data set: Displacement of europium-labeled galanin from human GalR1 expressed in HEK293 EBNA cells. It is filed as cell-based.

Data set [5] can be described thus: Metabolic stability in rat serum assessed as half life at pH 7.5. The class given is ADME, cell-free. Put shortly: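 Peptide (final 20 µM) was incubated in 25% rat serum with 0.1 M Tris-HCl pH 7.5 at 37 °C, serum pre-warmed 10 min. Aliquots taken up to 8 h were quenched with 15% TCA in 40% isopropanol, held 15 min at -20 °C and centrifuged. Intact peptide was measured by reversed-phase HPLC peak area, and half-life was calculated from the disappearance.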

Data set [6] addresses T1, Galanin receptor type 2. Kind of data set: Displacement of europium-labeled galanin from human GalR2 expressed in CHO-K1 cells. The class given is cell-based.
For data set [7], the system named is Mus musculus. Kind of data set: Anticonvulsant activity in CF1 mouse assessed as inhibition of 6 Hz corneal stimulation-induced limbic seizures at 4 mg/kg, ip administered 120 mins before 6 Hz corneal stimulation. The class given is functional, organism-based. On the set-up: dose 4 mg/kg. Conditions: Limbic system. In short, it runs like this: as §1
Data set [8] deals with Mus musculus. Put plainly: Anticonvulsant activity in CF1 mouse assessed as inhibition of 6 Hz corneal stimulation-induced limbic seizures at 4 mg/kg, ip administered 15 mins before 6 Hz corneal stimulation. On the set-up: dose 4 mg/kg. It is filed as functional, organism-based. Particulars: Limbic system. Put shortly: as §1

pKd, pKi: −log10 of the molar value. Counter-ions that a name gives are not always drawn. Active and inactive are the calls of the source. The calls are words filed in the database; no cut-off is given here. Square brackets hold non-standard residues; d marks the D form. Peptide text beside a SMILES is read from it. * marks the point of attachment. Fmoc = O=C(OCC1c2ccccc2-c2ccccc21)*; Palmitoyl = CCCCCCCCCCCCCCCC(=O)*; Cha = N[C@@H](CC1CCCCC1)C(=O)O; AMC = Cc1cc(=O)oc2cc(N*)ccc12; Sar = CNCC(=O)O

In data set [1], `CC(C)C[C@H](NC(=O)[C@H](CC(C)C)NC(=O)[C@H](Cc1ccc(O)cc1)NC(=O)CNC(=O)[C@H](C)NC(=O)[C@H](CO)NC(=O)[C@H](CC(N)=O)NC(=O)[C@H](CC(C)C)NC(=O)[C@@H](NC(=O)[C@@H](N)Cc1c[nH]c2ccccc12)[C@@H](C)O)C(=O)O` showed a negative-log Kd (pKd) of 8.74.
For the compound `CCCCCCCCCCCCCCCC(=O)NCCCC[C@H](NC(=O)[C@H](CCCNC(=N)N)NC(=O)[C@H](CCCNC(=N)N)NC(=O)[C@@H]1CCCN1C(=O)CNC(=O)[C@H](CC(C)C)NC(=O)[C@H](CC(C)C)NC(=O)[C@H](Cc1ccc(O)cc1)NC(=O)CNC(=O)[C@H](C)NC(=O)[C@H](CO)NC(=O)[C@H](CC(N)=O)NC(=O)[C@H](CC(C)C)NC(=O)[C@@H](NC(=O)[C@H](Cc1c[nH]c2ccccc12)NC(=O)CNC)[C@@H](C)O)C(=O)N[C@@H](CCCNC(=N)N)C(N)=O`, the outcome in data set [2] was Active. The outcome in data set [3] was inactive.
On to `CCCCCCCCCCCCCCCC(=O)NCCCC[C@H](NC(=O)[C@H](CCCN=C(N)N)NC(=O)[C@H](CCCN=C(N)N)NC(=O)[C@@H]1CCCN1C(=O)CNC(=O)[C@H](CC(C)C)NC(=O)[C@H](CC(C)C)NC(=O)[C@H](Cc1ccc(O)cc1)NC(=O)CNC(=O)[C@H](C)NC(=O)[C@H](CO)NC(=O)[C@H](CC(N)=O)NC(=O)[C@H](CC(C)C)NC(=O)[C@@H](NC(=O)[C@H](Cc1c[nH]c2ccccc12)NC(=O)CNC)[C@@H](C)O)C(=O)N[C@@H](CCCN=C(N)N)C(N)=O`, for which the pKi was 8.48 in data set [4] and 7.18 in data set [6]. For the same compound, in data set [5], the half-life is 4.8 h.
With `CCCCCCCCCCCCCCCC(=O)NCCCC[C@H](NC(=O)[C@H](CCCCN)NC(=O)[C@H](CCCCN)NC(=O)[C@H](CCCCN)NC(=O)[C@@H]1CCCN1C(=O)CNC(=O)[C@H](CC(C)C)NC(=O)[C@H](CC(C)C)NC(=O)[C@H](Cc1ccc(O)cc1)NC(=O)CNC(=O)[C@H](C)NC(=O)[C@H](CO)NC(=O)[C@H](CC(N)=O)NC(=O)[C@H](CC(C)C)NC(=O)[C@@H](NC(=O)[C@H](Cc1c[nH]c2ccccc12)NC(=O)CNC)[C@@H](C)O)C(N)=O`, the outcome in data set [7] and in data set [3] was inactive. In addition, the pKi in data set [4] was 8.72; in data set [6] it was 7.66. In data set [5], the half-life was > 10 h.
In the case of `CCCCCCCCCCCCCCCC(=O)NCCCC[C@H](NC(=O)[C@H](CCCCN)NC(=O)[C@H](CCCCN)NC(=O)[C@@H]1CCCN1C(=O)CNC(=O)[C@H](CC(C)C)NC(=O)[C@H](CC(C)C)NC(=O)[C@H](Cc1ccc(O)cc1)NC(=O)CNC(=O)[C@H](C)NC(=O)[C@H](CO)NC(=O)[C@H](CC(N)=O)NC(=O)[C@H](CC(C)C)NC(=O)[C@@H](NC(=O)[C@H](Cc1c[nH]c2ccccc12)NC(=O)CCCCCN)[C@@H](C)O)C(=O)N[C@@H](CCCCN)C(N)=O`, the result in data set [8] was Active. Besides, the pKi in data set [4] is 7.67; in data set [6], 7.29. In addition, the half-life in data set [5] is > 10 h.
As to `CCCCCCCCCCCCCCCC(=O)NCCCC[C@H](NC(=O)[C@H](CCCCN)NC(=O)[C@H](CCCCN)NC(=O)[C@@H]1CCCN1C(=O)CNC(=O)[C@H](CC(C)C)NC(=O)[C@H](CC(C)C)NC(=O)[C@H](Cc1ccc(O)cc1)NC(=O)CNC(=O)[C@H](C)NC(=O)[C@H](CO)NC(=O)[C@H](CC(N)=O)NC(=O)[C@H](CC(C)C)NC(=O)[C@@H](NC(=O)[C@H](Cc1c[nH]c2ccccc12)NC(=O)CN)[C@@H](C)O)C(=O)N[C@@H](CCCCN)C(N)=O`, the result in data set [7] and in data set [3] was inactive. For the same compound, the values for the pKi in data set [4] and in data set [6] were 8.28 and 7.65, respectively. Besides, the half-life in data set [5] is > 10 h.
In data set [1], `Cc1cc(=O)oc2cc(NC(=O)[C@@H](CCCCN)NC(=O)[C@H](CC3CCCCC3)NC(=O)OCC3c4ccccc4-c4ccccc43)ccc12` [GALNON] (Fmoc-[Cha]-[dK]-{AMC}) had a pKd of 4.62.
In the case of `CCCCCCCCCCCCCCCC(=O)NCCCC[C@H](NC(=O)[C@H](CCCCN)NC(=O)[C@H](CCCCN)NC(=O)[C@H](CCCCN)NC(=O)[C@H](CCCCN)NC(=O)[C@H](CC(C)C)NC(=O)[C@H](CC(C)C)NC(=O)[C@H](Cc1ccc(O)cc1)NC(=O)CNC(=O)[C@H](C)NC(=O)[C@H](CO)NC(=O)[C@H](CC(N)=O)NC(=O)[C@H](CC(C)C)NC(=O)[C@@H](NC(=O)[C@H](Cc1c[nH]c2ccccc12)NC(=O)CNC)[C@@H](C)O)C(=O)N[C@@H](CCCCN)C(N)=O` (H-[Sar]WTLNSAGYLLKKKKK(Palmitoyl)K-NH2), the outcome in data set [7] was Active. Also, the pKi in data set [4] is 7.38; in data set [6], 6.67. Further, in data set [5], the half-life is 8.7 h.
Consider `CCCCCCCCCCCCCCCC(=O)NCCCC[C@H](NC(=O)[C@H](CCCCN)NC(=O)[C@H](CCCCN)NC(=O)CNC(=O)[C@H](CC(C)C)NC(=O)[C@H](CC(C)C)NC(=O)[C@H](Cc1ccc(O)cc1)NC(=O)CNC(=O)[C@H](C)NC(=O)[C@H](CO)NC(=O)[C@H](CC(N)=O)NC(=O)[C@H](CC(C)C)NC(=O)[C@@H](NC(=O)[C@H](Cc1c[nH]c2ccccc12)NC(=O)CNC)[C@@H](C)O)C(=O)N[C@@H](CCCCN)C(N)=O`, for which the result in data set [7] and in data set [3] was inactive. The figures for the pKi in data set [4] and in data set [6] were 7.59 and 7.12, respectively. Moreover, in data set [5], the half-life was 5.6 h.
Take `COC(=O)[C@H](CCCCN)NC(=O)[C@]1(C)NC(=O)c2nc(oc2C)[C@](C)(C(=O)NC2c3ccccc3-c3ccccc32)NC(=O)c2nc(oc2C)[C@](C)(C(=O)NCC2CCCCC2)NC(=O)c2nc1oc2C` [GALMIC TFA]: in data set [1], the pKd is < 4.00.
Regarding `CCCCCCCCCCCCCCCC(=O)NCCCC[C@@H](NC(=O)[C@H](CCCCN)NC(=O)[C@@H](CCCCN)NC(=O)[C@H]1CCCN1C(=O)CNC(=O)[C@H](CC(C)C)NC(=O)[C@H](CC(C)C)NC(=O)[C@H](Cc1ccc(O)cc1)NC(=O)CNC(=O)[C@H](C)NC(=O)[C@H](CO)NC(=O)[C@H](CC(N)=O)NC(=O)[C@H](CC(C)C)NC(=O)[C@@H](NC(=O)[C@H](Cc1c[nH]c2ccccc12)NC(=O)CNC)[C@@H](C)O)C(=O)N[C@@H](CCCCN)C(N)=O`, the outcome in data set [2] was Active.
As to `CCCCCCCCCCCCCCCC(=O)NCCCC[C@H](NC(=O)[C@@H](CCCCN)NC(=O)[C@@H](CCCCN)NC(=O)[C@@H]1CCCN1C(=O)CNC(=O)[C@H](CC(C)C)NC(=O)[C@H](CC(C)C)NC(=O)[C@H](Cc1ccc(O)cc1)NC(=O)CNC(=O)[C@H](C)NC(=O)[C@H](CO)NC(=O)[C@H](CC(N)=O)NC(=O)[C@H](CC(C)C)NC(=O)[C@@H](NC(=O)[C@H](Cc1c[nH]c2ccccc12)NC(=O)CNC)[C@@H](C)O)C(=O)N[C@H](CCCCN)C(N)=O`, the pKi in data set [4] was 9.05. In data set [5], the half-life is > 10 h.
For the compound `CCCCCCCCCCCCCCCC(=O)NCCCC[C@H](NC(=O)[C@H](CCCCN)NC(=O)[C@@H]1CCCN1C(=O)CNC(=O)[C@H](CC(C)C)NC(=O)[C@H](CC(C)C)NC(=O)[C@H](Cc1ccc(O)cc1)NC(=O)CNC(=O)[C@H](C)NC(=O)[C@H](CO)NC(=O)[C@H](CC(N)=O)NC(=O)[C@H](CC(C)C)NC(=O)[C@@H](NC(=O)[C@H](Cc1c[nH]c2ccccc12)NC(=O)CNC)[C@@H](C)O)C(=O)N[C@@H](CCCCN)C(=O)N[C@@H](CCCCN)C(N)=O`, the outcome in data set [2], in data set [7] and in data set [3] was inactive. Besides, the pKi in data set [4] was 8.22; in data set [6] it was 7.55. The half-life in data set [5] is 8.6 h.
On to `CCCCCCCCCCCCCCCC(=O)NCCCC[C@H](NC(=O)[C@H](CCCCN)NC(=O)[C@H](CCCCN)NC(=O)[C@@H]1CCCN1C(=O)CNC(=O)[C@H](CC(C)C)NC(=O)[C@H](CC(C)C)NC(=O)[C@H](Cc1ccc(O)cc1)NC(=O)CNC(=O)[C@H](C)NC(=O)[C@H](CO)NC(=O)[C@H](CC(N)=O)NC(=O)[C@H](CC(C)C)NC(=O)[C@@H](NC(=O)[C@@H](N)Cc1c[nH]c2ccccc12)[C@@H](C)O)C(=O)N[C@@H](CCCCN)C(N)=O` (H-WTLNSAGYLLGPKKK(Palmitoyl)K-NH2), for which the values for the pKi in data set [4] and in data set [6] were 6.41 and 7.32, respectively. The half-life in data set [5] is > 10 h. For the same compound, the outcome in data set [3] was inactive.
